Among the data in ChEMBL document CHEMBL1142087 (Antimicrob Agents Chemother, 2007) are Activity values, retold here.

The test system of assay [1] is Mus musculus. The experiment in a line: Lowering of arterial oxygen saturation decline in BALB/c mouse infected with influenza A virus (A/duck/Minnesota/1525/1981 (H5N1)) at 300 mg/kg/day, po qid for 5 days administered 48 hrs after infection measured on day 11 relative to carboxymethyl cellulose. The format is functional.
The test system of assay [2] is Mus musculus. The experiment in a line: Lowering of Arterial oxygen saturation decline in BALB/c mouse infected with influenza A virus (A/duck/Minnesota/1525/1981 (H5N1)) at 10 mg/kg/day, po twice daily for 5 days administered 1 hr after infection measured on day 11 relative to carboxymethyl cellulose. The format is functional. In short, it runs like this: (§1)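 Arterial oxygen saturation was measured by pulse oximeter, with the ear probe placed on the thigh and read after 30 s stabilization. Values were taken on day 11, 10 mice per group. Mice dead from infection were assigned 75%. Means were compared with CMC controls by t test.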

In assay [3] the test system is Mus musculus. The experiment in a line: Effect on survival of BALB/c mouse infected with influenza A virus (A/duck/Minnesota/1525/1981 (H5N1)) at 300 mg/kg/day, po twice daily for 5 days administered 1 hr after infection relative to carboxymethyl cellulose. The format is functional, organism-based.
Assay [4] deals with Mus musculus. Put plainly: Lowering of arterial oxygen saturation decline in BALB/c mouse infected with influenza A virus (A/duck/Minnesota/1525/1981 (H5N1)) at 300 mg/kg/day, po qid for 5 days administered 24 hrs after infection measured on day 11 relative to carboxymethyl cellulose. The format is functional.
Assay [5] concerns Mus musculus. Put plainly: Effect on survival of BALB/c mouse infected with influenza A virus (A/duck/Minnesota/1525/1981 (H5N1)) at 100 mg/kg/day, po qid for 5 days administered 1 hr after infection relative to carboxymethyl cellulose. Type of assay: functional, organism-based.
The subject of assay [6] is Mus musculus. Put plainly: Lowering of arterial oxygen saturation decline in BALB/c mouse infected with influenza A virus (A/duck/Minnesota/1525/1981 (H5N1)) at 300 mg/kg/day, po qid for 5 days administered 60 hrs after infection measured on day 11 relative to carboxymethyl cellulose. The format is functional.
Assay [7] has as its system Mus musculus. The experiment in a line: Lowering of Arterial oxygen saturation decline in BALB/c mouse infected with influenza A virus (A/duck/Minnesota/1525/1981 (H5N1)) at 30 mg/kg/day, po twice daily for 5 days administered 1 hr after infection measured on day 11 relative to carboxymethyl cellulose. Type of assay: functional. In short, it runs like this:
as §1

The subject of assay [8] is Mus musculus. The experiment in a line: Inhibition of increase in lung weight of BALB/c mouse infected with influenza A virus (A/duck/Minnesota/1525/1981 (H5N1)) at 300 mg/kg/day, po qid for 5 days administered 1 hr after infection measured on day 6 relative to carboxymethyl cellulose. The format is functional.
The test system of assay [9] is Mus musculus. Put plainly: Effect on survival of BALB/c mouse infected with influenza A virus (A/duck/Minnesota/1525/1981 (H5N1)) at 100 mg/kg/day, po once daily for 5 days administered 1 hr after infection relative to carboxymethyl cellulose. The format is functional, organism-based.
Assay [10] has as its system Mus musculus. The experiment in a line: Lowering of arterial oxygen saturation decline in BALB/c mouse infected with influenza A virus (A/duck/Minnesota/1525/1981 (H5N1)) at 100 mg/kg/day, po once daily for 5 days administered 1 hr after infection measured on day 11 relative to carboxymethyl cellulose. The format is functional.
Assay [11] relates to Mus musculus. The experiment in a line: Lowering of arterial oxygen saturation decline in BALB/c mouse infected with influenza A virus (A/duck/Minnesota/1525/1981 (H5N1)) at 300 mg/kg/day, po qid for 5 days administered 84 hrs after infection measured on day 11 relative to carboxymethyl cellulose. The format is functional.
The test system of assay [12] is Mus musculus. Put plainly: Lowering of Arterial oxygen saturation decline in BALB/c mouse infected with influenza A virus (A/duck/Minnesota/1525/1981 (H5N1)) at 300 mg/kg/day, po twice daily for 5 days administered 1 hr after infection measured on day 11 relative to carboxymethyl cellulose. Type of assay: functional.
Assay [13] relates to Mus musculus. Put plainly: Effect on survival of BALB/c mouse infected with influenza A virus (A/duck/Minnesota/1525/1981 (H5N1)) at 300 mg/kg/day, po once daily for 5 days administered 1 hr after infection relative to carboxymethyl cellulose. The format is functional, organism-based.
For assay [14], the system named is Mus musculus. The experiment in a line: Effect on survival in BALB/c mouse infected with influenza A virus (A/duck/Minnesota/1525/1981 (H5N1)) at 300 mg/kg/day, po administered 4 hrs after infection relative to carboxymethyl cellulose. The format is functional, organism-based.
The subject of assay [15] is Mus musculus. Put plainly: Lowering of arterial oxygen saturation decline in BALB/c mouse infected with influenza A virus (A/duck/Minnesota/1525/1981 (H5N1)) at 300 mg/kg/day, po once daily for 5 days administered 1 hr after infection measured on day 11 relative to carboxymethyl cellulose. The format is functional.
Assay [16] deals with Mus musculus. The experiment in a line: Effect on survival of BALB/c mouse infected with influenza A virus (A/duck/Minnesota/1525/1981 (H5N1)) at 300 mg/kg/day, po qid for 5 days administered 36 hrs after infection relative to carboxymethyl cellulose. The format is functional, organism-based.
For assay [17], the system named is Mus musculus. Put plainly: Lowering of Arterial oxygen saturation decline in BALB/c mouse infected with influenza A virus (A/duck/Minnesota/1525/1981 (H5N1)) at 100 mg/kg/day, po qid for 5 days administered 1 hr after infection measured on day 11 relative to carboxymethyl cellulose. The format is functional. In short, it runs like this: as §1
The subject of assay [18] is Mus musculus. Put plainly: Effect on survival in BALB/c mouse infected with influenza A virus (A/duck/Minnesota/1525/1981 (H5N1)) at 300 mg/kg/day, po administered 12 hrs after infection relative to carboxymethyl cellulose. Type of assay: functional, organism-based.
Assay [19] concerns Mus musculus. Put plainly: Lowering of arterial oxygen saturation decline in BALB/c mouse infected with influenza A virus (A/duck/Minnesota/1525/1981 (H5N1)) at 300 mg/kg/day, po qid for 5 days administered 72 hrs after infection measured on day 11 relative to carboxymethyl cellulose. Type of assay: functional.
In assay [20] the test system is Mus musculus. The experiment in a line: Inhibition of increase in lung weight of BALB/c mouse infected with influenza A virus (A/duck/Minnesota/1525/1981 (H5N1)) at 33 mg/kg/day, po qid for 5 days administered 1 hr after infection measured on day 6 relative to carboxymethyl cellulose. Type of assay: functional.

Calls of active or inactive are those of the source. No cut-off for these calls is given here.

`NC(=O)c1nc(F)cnc1O` [FAVIPIRAVIR]: the Activity is recorded as 87.1% in [1]; 75.5% in assay [2]; 85.3% in assay [4]; 84.6% in [6]; 79.8% in assay [7]; 146 mg in assay [8]. Further, the Activity is recorded as 80.8% in [10]; 81.7% in assay [11]; 86.9% in assay [12]; 82.7% in assay [15]; 85.9% in [17]; 84.1% in assay [19]. Besides, the Activity in [20] is 217 mg. Further, the outcome in assay [3], in assay [5], in assay [9], in assay [13], in [14] and in [16] was Active. The outcome in [18] was Active.
